Reference: ChEMBL document CHEMBL1146744, “Efficient synthesis and structure-activity relationship of honokiol, a neurotrophic biphenyl-type neolignan” (2004)

Assays:
[1] = test system: Rattus norvegicus; experiment: Neurite length after administration (0.1 uM) in rat cortical neurons; assay type: functional
Method in brief: (§1)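 E18 Sprague-Dawley rat fetal cortical neurons were plated at 5000 cells/cm² on poly-L-lysine in DMEM with 10% FBS and penicillin/streptomycin for 24 h. They were then switched to serum-free Neurobasal with 2% B27 containing the sample, with 0.5% ethanol as vehicle control. Cells were fixed in PFA and stained with anti-MAP2 (1:1000, overnight, 4 °C) and peroxidase/DAB. Primary process length was averaged over 100 random neurons.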

[2] = test system: Rattus norvegicus; experiment: Neurite length after administration (1 uM) in rat cortical neurons; assay type: functional; method in brief: as §1

Row | SMILES | Activity [1] | Activity [2]
1 | C=CCc1cc(-c2cc(CCC)ccc2O)ccc1O | 103 µm | 120 µm
2 | C=CCc1ccc(OC)c(-c2ccc(O)c(CC=C)c2)c1 | 133 µm | 123 µm
3 | C=CCc1ccc(O)c(-c2ccc(O)c(CC=C)c2)c1 [HONOKIOL] | 139 µm | 142 µm
4 | C=CCc1ccc(OC)c(-c2ccc(OC)c(CC=C)c2)c1 | 112 µm | 111 µm
5 | CCCc1ccc(O)c(-c2ccc(O)c(CCC)c2)c1 | 101 µm | 102 µm
6 | C=CCc1ccc(O)c(-c2ccc(OC)c(CC=C)c2)c1 [METHYLHONOKIOL] | 113 µm | 114 µm
7 | C=CCc1ccc(O)c(-c2ccc(O)c(CCC)c2)c1 | 128 µm | 150 µm
